Source: ChEMBL document CHEMBL4673252, “Discovery and Early Clinical Development of Isobutyl 1-[8-Methoxy-5-(1-oxo-3H-isobenzofuran-5-yl)-[1,2,4]triazolo[1,5-a]pyridin-2-yl]cyclopropanecarboxylate (LEO 39652), a Novel "Dual-Soft" PDE4 Inhibitor for Topical Treatment of Atopic Dermatitis” (J Med Chem, 2020)
Each block holds one compound with its values, some of them ahead of it.

Key:
[1] = Clearance in human liver microsomes at 0.5 uM incubated for 40 mins in presence of NADPH by LC-MS/MS analysis; type: ADME, Microsome; details: read-out: CLH
Summary of the method: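 Human liver microsomes (0.5 mg/mL) with 1 mM NADPH and 0.5 μM test compound, incubated for 40 min. Samples were taken before NADPH and at 5, 10, 20, 40 min, quenched with cold acetonitrile containing internal standard, and analysed by LC-MS/MS. Control incubations in buffer and without NADPH. Apparent clearance was calculated from depletion.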

[2] = Half life in human whole blood at 0.1 uM by LC-MS/MS analysis; type: ADME, tissue-based
[3] = Half life in human keratinocytes at 1 uM by LC-MS/MS analysis; type: ADME, cell-based, Keratinocyte
Summary of the method: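 Plated human epidermal keratinocytes (1 × 10⁴ cells/well) with 1 μM compound in duplicate for up to 24 h; sampled at 0, 1, 2, 4, 24 h, acetonitrile precipitation, LC-MS/MS. Controls in growth medium. Half-life reported.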

[4] = Half life in cynomolgus monkey whole blood at 0.1 uM by LC-MS/MS analysis; type: ADME, tissue-based, Macaca fascicularis
[5] = Half life in mini pig whole blood at 0.1 uM by LC-MS/MS analysis; type: ADME, tissue-based, Sus scrofa domesticus
[6] = Half life in rat whole blood at 0.1 uM by LC-MS/MS analysis; type: ADME, tissue-based
[7] = Drug metabolism in rat whole blood assessed as 4-[2-(1-Carboxycyclopropyl)-8-methoxy-[1,2,4]triazolo[1,5-a]-pyridin-5-yl]-2-(hydroxymethyl)benzoic Acid formation at 0.1 uM measured up to 120 mins by LC-MS/MS analysis; type: ADME, tissue-based; details: 2 h
[8] = Clearance in human hepatocytes at 10 uM by UPLC/TOF-MS analysis; type: ADME, cell-based, Hepatocyte
[9] = Clearance in mini pig hepatocytes at 10 uM by UPLC/TOF-MS analysis; type: ADME, cell-based, Sus scrofa domesticus, Hepatocyte; details: read-out: CLH
[10] = Drug exposure in human assessed as ratio of drug level to total AUC at 0.25% of Isobutyl 1-[8-Methoxy-5-(1-oxo-3H-isobenzofuran-5-yl)-[1,2,4]-triazolo[1,5-a]pyridin-2-yl]cyclopropanecarboxylate dosed via topical administration in lipid cream; type: ADME, organism-based; details: in vivo, topical_or_ocular
[11] = Drug exposure in Isobutyl 1-[8-Methoxy-5-(1-oxo-3H-isobenzofuran-5-yl)-[1,2,4]-triazolo[1,5-a]pyridin-2-yl]cyclopropanecarboxylate dosed cynomolgus monkey assessed as ratio of drug level to total AUC; type: ADME, organism-based, Macaca fascicularis; details: in vivo
Summary of the method: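 Blood was drawn at 0.25–24 h after infusion start and 6, 12, 24 h after infusion end into EDTA-K3, then plasma stabilized with ascorbic acid. LC-MS/MS quantification of parent and metabolites; noncompartmental PK.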

[12] = Drug exposure in of Isobutyl 1-[8-Methoxy-5-(1-oxo-3H-isobenzofuran-5-yl)-[1,2,4]-triazolo[1,5-a]pyridin-2-yl]cyclopropanecarboxylate dosed Gottingen mini pig assessed as ratio of drug level to total AUC at 0.5 to 2 mg/kg, iv measured up to 24 hrs by LC-MS/MS analysis; type: ADME, organism-based, Sus scrofa domesticus; details: in vivo, dose 0.5-2 mg/kg
[13] = Drug exposure in of Isobutyl 1-[8-Methoxy-5-(1-oxo-3H-isobenzofuran-5-yl)-[1,2,4]-triazolo[1,5-a]pyridin-2-yl]cyclopropanecarboxylate dosed Sprague-Dawley rat assessed as ratio of drug level to total AUC at 0.075 mg/kg, iv measured up to 30 mins by LC-MS/MS analysis; type: ADME, organism-based; details: in vivo, 0.5 h
Summary of the method: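 Male Sprague Dawley rats (n = 3) received a single iv injection of 0.075 mg/kg (50 μg/mL, 1.5 mL/kg) in 20% cyclodextrin. Blood was taken from the tongue vein at 1, 3, 6, 9, 12, 15 and 30 min into lithium-heparin, diluted 1:1 with heparin water, and analysed by LC-MS/MS for parent and metabolites.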

[14] = Drug exposure in skin of Gottingen mini pig at 0.25% dosed topically as monoglyceride cream measured after 24 hrs by LC-MS/MS analysis; type: ADME, organism-based, Sus scrofa domesticus, Skin of body; details: in vivo, topical_or_ocular
Summary of the method: (§1)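 Female Göttingen minipigs received single topical application of 1 or 2.5 mg/g monoglyceride cream at 10 μL/cm² over 4 cm² of belly/flank; excess removed. At 24 h sites were tape stripped (2 + 10 strips), 8 mm punch biopsies were taken and snap frozen, then homogenized, acetonitrile precipitated and analysed by LC-MS/MS; n = 2.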

[15] = Drug exposure in skin of Gottingen mini pig at 0.1% dosed topically as monoglyceride cream measured after 24 hrs by LC-MS/MS analysis; type: ADME, organism-based, Sus scrofa domesticus, Skin of body; details: in vivo, topical_or_ocular; summary of the method: as §1
[16] = Cmax in cynomolgus monkey at 30 mg/kg, sc dosed as single administration; type: ADME, organism-based, Macaca fascicularis; set-up: route subcutaneous, dose 30 mg/kg; details: in vivo, read-out: Cmax
Summary of the method: (§2)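 Single subcutaneous dose of 30 mg/kg.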

[17] = Cmax in human patient with atopic dermatitis at 0.25% dosed topically as lipid cream; type: ADME, organism-based; set-up: dose 0.25 %; details: in vivo, topical or ocular
[18] = AUC (0 to 24 hrs) in cynomolgus monkey at 30 mg/kg, sc dosed as single administration; type: ADME, organism-based, Macaca fascicularis; set-up: time < 24 hr, route subcutaneous, dose 30 mg/kg; details: in vivo; summary of the method: as §2
[19] = AUC (0 to 24 hrs) in human patient with atopic dermatitis at 0.25% dosed topically as lipid cream; type: ADME, organism-based; set-up: time < 24 hr, dose 0.25 %; details: in vivo, topical or ocular
[20] = Phototoxicity in mouse 3T3 cells; type: cell-based
[21] = tested on: TK6; assay: Genotoxicity in human TK6 cells in absence of S9 fraction by GreenScreen assay; type: toxicity, cell-based

CLint scaled at 0.5 µM [1]: > 167 mL/min/kg
half-life at 0.1 µM [2]: > 60 min
half-life at 1 µM [3]: > 720 min
half-life at 0.1 µM [4]: > 60 min
half-life at 0.1 µM [5]: > 60 min
half-life at 0.1 µM [6]: 34 min
Drug metabolism [7]: Metabolite_Detected
CLhep predicted at 10 µM [8]: 13 mL/min/kg
CLint scaled at 10 µM [9]: 21 mL/min/kg
Drug uptake [10]: 12%
Drug uptake [11]: 36%
Drug uptake [12]: 15%
Drug uptake [13]: 26%
Drug uptake [14]: 2 µM
Drug uptake [15]: 0.6 µM
Cmax [16]: 749 ng/mL
Cmax [17]: 0.299 ng/mL
AUC(0-t) at 24 h [18]: 932 ng·h/mL
AUC(0-t) at 24 h [19]: 4.18 ng·h/mL
Structure (SMILES): COc1ccc(-c2ccc(C(=O)O)c(CO)c2)n2nc(C3(C(=O)OCC(C)C)CC3)nc12

CLint scaled at 0.5 µM [1]: > 200 mL/min/kg
half-life at 0.1 µM [2]: 13 min
half-life at 1 µM [3]: > 720 min
Structure (SMILES): CC[C@@H](C)OC(=O)C1(c2nc3c(OC)ccc(-c4ccc5c(c4)COC5=O)n3n2)CC1
Activity [20]: Toxic

CLint scaled at 0.5 µM [1]: 97 mL/min/kg
half-life at 0.1 µM [2]: 10 min
half-life at 1 µM [3]: > 720 min
Structure (SMILES): COc1ccc(-c2ccc3c(c2)COC3=O)n2nc(C3(C(=O)OC4CCOCC4)CC3)nc12
Activity [21]: Toxic
